The list is not random: actives were taken first. Their share in the collection is about 2%.
PABP FP inh: PABP poly(A) RNA binding inhibitors, primary screen, biochemical, fluorescence polarization, uHTS | Polyadenylate-binding protein 1 (Homo sapiens), P11940 | inhibition, % at 35 µM | 290,000 tested, 1% active | AID 2014, 2009;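 also: calls also rest on retests at 20 µM and on dose response follow-up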
FID counter: compounds displacing fluorescent DNA intercalator, primary screen, artefact control for HCV NS3 helicase inhibitor project, biochemical, FID fluorescence; DNA fluorescent intercalator displacement; inhibition, % at 7.9 µM; 290,000 tested, 0.17% active; AID 1845, 2009; in the data active = inhibition above about 37%;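 also: 0% = vehicle and 100% = reference compound; higher means more ethidium bromide displaced from hairpin DNA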
PABP1 MLLE inh: inhibitors of PABP1 MLLE–PAM2 peptide binding, primary screen, biochemical, fluorescence polarization, FITC-PAM2, GST-MLLE; 360,000 tested, 0.36% active; inhibition, % at 20 µM; AID 588489, 2011; Polyadenylate-binding protein 1 (Homo sapiens), P11940; in the data active = inhibition above about 35%, passing the limit was not always enough;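 also: plate controls were DMSO wells with GST-MLLE for no effect and wells lacking GST-MLLE protein for full effect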
HCV core dimer: inhibitors of HCV core protein dimerization, primary screen, biochemical, TR-FRET, high-throughput | inhibition, % at 5 µM | TR-FRET GST/Flag-core106 dimerization, 1536-well | 300,000 tested, 0.33% active;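 active = inhibition above the mean of all tested compounds plus 3 SD, set per screening campaign, cut at about 45% in these data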
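System – GST-tagged and Flag-tagged HCV core protein residues 1-106 · Repeats – one well for each compound · Technique – TR-FRET 671 and 617 nm emission · Doses – one concentration, 5 µM, in 0.5% DMSO · Times – 4 h, 22.5 °C incubation · Also added – Eu donor and XL665 acceptor anti-tag antibodies · Measure – percent inhibition of core106 dimerization signal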
eIF4H FP inh: human eIF4H binding inhibitors, primary screen, translation initiation inhibitor project, biochemical, uHTS, fluorescence polarization. Eukaryotic translation initiation factor 4H (Homo sapiens), Q15056. eIF4H fluorescence polarization binding assay. inhibition, % at 35 µM. AID 2012, 2009. 290,000 tested, 0.94% active;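 also: calls also rest on retests at 20 µM and on dose response follow-up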
NS3 helicase inh: inhibitors of HCV NS3 helicase, primary screen, biochemical, Cy5 molecular beacon fluorescence; Hepatitis C virus NS3 helicase; NS3 helicase DNA unwinding; inhibition, % at 10.9 µM; 290,000 tested, 0.56% active; AID 1800, 2009;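 active = inhibition above the mean of all tested compounds plus 3 SD, set per campaign, cut at about 35% in these data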;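 also: 0% = DMSO wells and 100% = thioflavine S control wells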
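assay system = NS3 helicase fragment of HCV | buffer or medium = MOPS pH 6.5, MgCl2, DTT, Tween20, BSA | timing = 60 min unwinding reaction at 25 °C after ATP addition | signal = Cy5 beacon fluorescence read at start and 1 h | read-out basis = % inhibition of unwinding | control set = low DMSO, high thioflavine S at 110 µM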
* = called active by the depositor; ? = inconclusive; . = not tested or not shown; + = active, no number. Unless noted, no rule for the calls is given here.

SMILES	PABP FP inh	FID counter	PABP1 MLLE inh	HCV core dimer	eIF4H FP inh	NS3 helicase inh
Fc1ccc(-c2ccnc(=S)[nH]2)cc1	-17	1	39*	-5	-5	1
O=C(Cc1coc2cc3c(cc12)CCC3)OCc1cc(=O)n2c(n1)sc1ccccc12	20	-2	-11	57*	51	13
CCN1C(=NCCc2cccs2)N[C@@H](c2cccs2)C(C(=O)OC)=C1C	56*	24	-117	7	0	-49
COc1ccc(Cc2nc3ccc(C(=O)N4CCCCC4CO)cc3o2)cc1OC (stereo unspecified)	.	.	-8	.	.	.
Cc1ccc(S(=O)(=O)N[C@H](C(=O)Oc2ccc3c(C(F)(F)F)cc(=O)oc3c2)c2ccccc2)cc1	22	0	36*	5	17	4
CSc1ccccc1NC(=O)CN(C)CC(=O)Nc1ccccc1N1CCOCC1	57	-32	-5	2	+	1
COc1ccccc1NC(=O)CSC1=NCCN1	2	0	30	-1	3	2
Cc1ccc(C(=O)NNC(=O)Cc2cccs2)cc1	-1	2	-19	6	4	1
O=c1[nH]c(Nc2ccc(F)cc2)cc2ccccc12	70*	0	2	7	21	-8
CCOc1ccccc1CNC(=O)CCC(=O)N1Cc2ccccc2Oc2ncccc21	5	-44	2	11	-17	-1
O=C(O)c1ccc(-n2cccc2/C=C2/SC(=O)N(CC(=O)N3CCCC3)C2=O)cc1	80*	-24	6	-1	84*	20
COc1ccc(OCC(=O)Nc2nnc(S(=O)(=O)N3CCCCCC3)s2)cc1	-4	-32	-10	28	6	3
CC1(Cc2ccc(F)c(Cl)c2)C(=O)Nc2c(Cl)cccc21 (stereo unspecified)	.	.	-10	.	.	.
N#C/C(=C\c1ccco1)c1nc2ccccc2s1	-8	-6	-31	-8	?	7
COc1ccc(C(=O)C(C)OC(=O)CCN2C(=O)C3CC=CCC3C2=O)cc1 (stereo unspecified)	.	.	3	.	.	.
c1coc(C2Nc3cccc4cccc(c34)N2)c1	102*	5	.	24	110*	13
O=C(NC1=C(Nc2ccc(Cl)cc2)C(=O)c2ccccc2C1=O)c1ccccc1	-8	8	21	-8	1	8
CCOC(=O)CCSc1nc(-c2ccc3c(c2)OCO3)cc(C(F)(F)F)c1C#N	-5	0	-5	-2	-6	-4
O=C(NCCc1ccc(F)cc1)c1ccc2c(=O)n3c(nc2c1)CCC3	.	.	-4	-2	.	.
COC(=O)c1ccc(C2NC(C(=O)O)CS2)cc1 (stereo unspecified)	-4	-3	31	-3	-8	0
OCCN1CCN(c2ncnc3c2ncn3[C@H]2CN(Cc3ccc4c(c3)OCO4)C[C@@H](CO)O2)CC1	.	.	8	.	.	.
Cc1ccc(S(=O)(=O)N2CN(Cc3ccco3)c3nc4ccccc4nc32)cc1	51*	-4	-5	16	?	20
CCCCNC(=O)[C@@H]1CSC2c3ccccc3C(=O)N21 (stereo partly specified)	-2	-8	19	.	-6	-1
CCCc1cc(-n2ccnc2)n2c(nc3ccccc32)c1C#N	117	-5	-48	4	125*	11
CC(C)Nc1nc(NC(C)C)nc(Oc2ccc(=O)n(C)n2)n1	0	-2	0	-3	-5	-9
SMILES	PABP FP inh	FID counter	PABP1 MLLE inh	HCV core dimer	eIF4H FP inh	NS3 helicase inh
CC1CC1C(=O)N(C)CC(=O)Nc1cccc(F)c1 (stereo unspecified)	.	.	-30	-1	.	.
COc1ccc(C(=O)CSc2n[nH]c(-c3ccco3)n2)cc1	65*	-20	2	0	71*	35
Clc1ccc(-c2cn3cccnc3n2)cc1Cl	78*	-1	-25	13	71*	-1
O=C(NCCc1cccs1)Nc1ccc2nc([C@@H]3O[C@H](CO)[C@@H](O)[C@H]3O)[nH]c2c1	.	.	-3	.	.	.
Cc1ccc(S(=O)(=O)Nc2cc(C(=O)N3CCOCC3)ccc2N2CCCCC2)cc1	-3	-35	-12	-3	-3	8
CCOc1ccc(C2C(C#N)=C(N)SC(N)=C2C#N)c(OCC)c1	-10	-1	144	38	?	8
Cc1ccc2nc(C3CCCCC3)c(Cc3cccc(F)c3)n2c1	.	.	-5	.	.	.
CCN(CC(=O)Nc1c(F)cccc1F)C(=O)Cc1ccc2c(c1)CCC2	.	.	41*	4	.	.
O=C(O)Cn1c2ccccc2c2n[nH]c(=S)nc21	15	-5	43*	2	13	18
CCCCN(CC)CCCNC(=S)Nc1ccc2nc(N3CCN(C)CC3)cc(C)c2c1	9	32	-2	2	-5	-1
Nc1cc(Nc2ccccc2)c2nonc2c1[N+](=O)[O-]	2	-5	56*	8	-6	1
CCOc1ccccc1C(=O)Nc1cc(C)ccc1NC(=O)c1ccco1	-8	-30	0	-2	-9	3
CC1(CCCN2C(=O)c3ccccc3C2=O)OCCO1	.	.	-3	-4	.	.
Cn1c(C(=O)N[C@@H](C(=O)O)c2ccccc2)cc2cc(Cl)ccc21	39*	-23	-17	4	62	-1
N=c1c(C(=O)NC2CCCCC2)cc2c(=O)n3ccccc3nc2n1Cc1ccco1	40	-21	-10	13	48	2
N#Cc1cccc(OC(=O)C2CCN(C(=O)c3ccc(F)cc3)CC2)c1	.	.	-32	.	.	.
CCCCC(=Nc1ccc(N)cc1)C1=C(O)C(C(=O)OC)C(C)(C)CC1=O (stereo unspecified)	59*	-5	8	-30	42*	18
O=C(COC(=O)C1CCN(S(=O)(=O)c2cc([N+](=O)[O-])ccc2Cl)CC1)Nc1ncc(Cl)cc1Cl	39*	-19	-12	12	70*	7
O=c1nc(Nc2cccc(Cl)c2)oc2cc(Cl)oc(=O)c12	26*	-7	-17	5	58	24
COc1ccc(C(O)Cn2c(=N)n(CCCN(C)C)c3ccccc32)cc1 (stereo unspecified)	27	38*	-1	-4	13	-6
Cc1nc2nc(SCC(=O)NCCCN3CCCCC3)nn2c(C)c1Cc1ccccc1	1	3	7	-9	5	-12
